Source: ChEMBL document CHEMBL1150770, “Design, synthesis and biological evaluation of bis(hydroxyphenyl) azoles as potent and selective non-steroidal inhibitors of 17beta-hydroxysteroid dehydrogenase type 1 (17beta-HSD1) for the treatment of estrogen-dependent diseases” (Bioorg Med Chem, 2008)
Calls of active or inactive are those of the source. The rule behind the calls is not given here.

Assays:
[1] = molecular target: T1, 17-beta-hydroxysteroid dehydrogenase type 1 (Homo sapiens, UniProt P14061); test: Inhibition of 17-beta-HSD1-mediated 17-beta-estradiol formation in human T47D cells; format: cell-based
T1 sequence (P14061 whole entry): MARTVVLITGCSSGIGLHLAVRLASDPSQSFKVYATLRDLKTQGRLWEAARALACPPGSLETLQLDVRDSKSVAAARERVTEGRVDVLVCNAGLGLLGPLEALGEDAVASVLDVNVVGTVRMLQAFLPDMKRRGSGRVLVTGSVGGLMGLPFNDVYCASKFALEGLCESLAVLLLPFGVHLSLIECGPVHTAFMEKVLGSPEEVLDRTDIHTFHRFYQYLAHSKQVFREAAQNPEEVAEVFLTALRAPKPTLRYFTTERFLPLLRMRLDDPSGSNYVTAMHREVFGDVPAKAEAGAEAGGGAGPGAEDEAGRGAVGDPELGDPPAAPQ
How it was run: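 T47D cells, which express both 17β-HSD1 and 17β-HSD2, were kept in RPMI 1640 with 10% FCS at 37 °C, 5% CO₂. They were seeded in DMEM with FCS, then after 24 h switched to serum-free DMEM. Test compound was added in DMSO (1% final) and pre-incubated 30 min. Unlabelled plus [³H]-E1 (50 nM final) was added for 2.5 h. Steroids were extracted with ether, and E2 formed was quantified by HPLC with radiodetection.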

[2] = molecular target: Estrogen receptor beta (Homo sapiens) (UniProt Q92731); test: Displacement of [2,4,6,7-3H]17beta-estradiol from human recombinant ERbeta receptor relative to 17-beta-estradiol
Estrogen receptor beta (Homo sapiens), sequence (Q92731 whole entry): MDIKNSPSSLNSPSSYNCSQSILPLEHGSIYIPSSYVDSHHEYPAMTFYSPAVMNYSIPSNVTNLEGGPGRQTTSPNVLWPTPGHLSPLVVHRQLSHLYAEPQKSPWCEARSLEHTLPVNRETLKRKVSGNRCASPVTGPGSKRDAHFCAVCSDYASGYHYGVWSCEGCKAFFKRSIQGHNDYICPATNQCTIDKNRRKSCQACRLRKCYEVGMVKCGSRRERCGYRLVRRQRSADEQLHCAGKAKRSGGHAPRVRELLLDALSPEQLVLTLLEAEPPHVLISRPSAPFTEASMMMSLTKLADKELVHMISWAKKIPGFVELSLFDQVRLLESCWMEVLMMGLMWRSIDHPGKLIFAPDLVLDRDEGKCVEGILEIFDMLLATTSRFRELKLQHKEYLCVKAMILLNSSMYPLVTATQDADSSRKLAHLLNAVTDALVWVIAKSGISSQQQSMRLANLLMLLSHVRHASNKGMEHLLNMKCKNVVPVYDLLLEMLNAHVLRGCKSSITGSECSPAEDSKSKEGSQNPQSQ
How it was run: (§1)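 ERα or ERβ (0.25 pmol) incubated with [2,4,6,7-3H]-E2 (10 nM) and test compound, 1 h, room temperature, 5% DMSO final. Non-specific binding with diethylstilbestrol (10 µM). Bound complexes captured on hydroxyapatite, washed, resuspended in ethanol and counted by liquid scintillation. RBA derived from inhibitor and E2 concentrations displacing 50% of bound labelled E2.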

Homo sapiens = organism: Homo sapiens; test: Selectivity ratio of IC50 for human 17beta-HSD2 to IC50 for human 17beta-HSD1
How it was run: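 Selectivity factor computed as IC50 for placental microsomal 17β-HSD2 (E2 500 nM, NAD+ 1500 µM) divided by IC50 for placental cytosolic 17β-HSD1 (E1 500 nM, NADH 500 µM).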

[3] = molecular target: T1, 17-beta-hydroxysteroid dehydrogenase type 1; test: Inhibition of human placental 17beta-HSD1 using estrone substrate
How it was run: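 Cytosolic fraction of human placenta incubated at 37 °C with NADH (500 µM) and inhibitor in 50 mM phosphate buffer, 20% glycerol, 1 mM EDTA, DMSO 1% final. Started with unlabelled plus [3H]-E1 (500 nM final); stopped after 10 min with HgCl2, extracted into diethylether. E1/E2 separated by HPLC with radio detection.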

[4] = molecular target: T2, 17-beta-hydroxysteroid dehydrogenase type 2 (Homo sapiens, UniProt P37059); test: Inhibition of human placental 17beta-HSD2 using 17-beta-estradiol substrate
T2 sequence (P37059 whole entry): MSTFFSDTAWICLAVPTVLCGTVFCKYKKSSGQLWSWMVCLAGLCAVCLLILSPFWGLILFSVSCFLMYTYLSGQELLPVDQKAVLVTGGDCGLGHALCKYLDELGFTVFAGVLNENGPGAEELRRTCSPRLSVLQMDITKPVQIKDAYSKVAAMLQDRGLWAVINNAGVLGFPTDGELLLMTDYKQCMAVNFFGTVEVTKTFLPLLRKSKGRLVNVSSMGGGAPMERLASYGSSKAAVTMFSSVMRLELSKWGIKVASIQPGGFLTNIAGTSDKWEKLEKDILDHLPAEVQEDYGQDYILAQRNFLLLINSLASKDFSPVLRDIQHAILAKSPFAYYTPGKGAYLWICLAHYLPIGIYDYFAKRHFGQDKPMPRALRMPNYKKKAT
How it was run: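 Human placental microsomal fraction incubated 20 min at 37 °C with NAD+ (1500 µM), test compound and unlabelled plus [3H]-E2 (500 nM final). Extraction and HPLC with radio detection as for 17β-HSD1. Conversion = AUC(E1)/[AUC(E1)+AUC(E2)] × 100.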

T47D = test: Estrogenic effect in human T47D cells assessed as stimulation of cell proliferation at 100 nM by MTT assay; format: functional, cell-based
How it was run: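 T-47D cells grown 48 h in phenol red-free RPMI 1640 with 5% DCC-FCS, then treated with compound at 100 nM final (ethanol 1% final). E2 0.1 nM as positive control, ethanol as negative control. Medium and additives renewed every 2–3 days; after 8 days MTT reduction read at 590 nm. Stimulation = (proliferation relative to control set at 1, minus 1) × 100%.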

[5] = Apparent permeability across human Caco-2 cells; format: ADME, cell-based
How it was run: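 Caco-2 monolayers cultured 10 days at higher seeding density; cassette dosing with four reference compounds; donor concentration 50 µM in 0.2 M MES pH 6.5 with 1% ethanol or DMSO. Acceptor sampled at 0, 60, 120, 180 min, donor at 0 and 180 min; LC/MS/MS analysis; triplicate runs; monolayer integrity by TEER and lucifer yellow.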

[6] = molecular target: T3, Estrogen receptor (Homo sapiens) (UniProt P03372); test: Displacement of [2,4,6,7-3H]17beta-estradiol from human recombinant ERalpha receptor relative to 17-beta-estradiol; how it was run: as §1
T3 sequence (whole entry): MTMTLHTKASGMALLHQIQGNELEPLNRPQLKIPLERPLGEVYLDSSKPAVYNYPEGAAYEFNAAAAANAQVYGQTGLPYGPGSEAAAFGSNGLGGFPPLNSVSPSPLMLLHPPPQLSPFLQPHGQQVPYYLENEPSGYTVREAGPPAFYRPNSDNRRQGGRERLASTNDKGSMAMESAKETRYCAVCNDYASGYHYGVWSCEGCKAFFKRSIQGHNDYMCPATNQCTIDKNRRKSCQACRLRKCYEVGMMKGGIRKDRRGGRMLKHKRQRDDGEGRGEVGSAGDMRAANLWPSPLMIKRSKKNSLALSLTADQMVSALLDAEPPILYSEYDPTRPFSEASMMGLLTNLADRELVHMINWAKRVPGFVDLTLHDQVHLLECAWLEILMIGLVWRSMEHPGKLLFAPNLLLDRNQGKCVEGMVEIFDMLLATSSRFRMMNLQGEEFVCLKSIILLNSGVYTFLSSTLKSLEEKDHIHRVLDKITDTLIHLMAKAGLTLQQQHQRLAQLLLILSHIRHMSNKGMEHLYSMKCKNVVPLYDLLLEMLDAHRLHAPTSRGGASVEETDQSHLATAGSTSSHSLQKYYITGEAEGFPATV

SMILES	IC50 [1] [nM]	RBA [2] [%]	Ratio IC50 (Homo sapiens)	IC50 [3] [nM]	IC50 [4] [nM]	Activity (T47D)	Papp [5] [×10⁻⁶ cm/s]	RBA [6] [%]
Oc1ccc(-c2cnc(-c3cccc(O)c3)o2)cc1	380	0.5	56	310	17500	inactive	7.9	0.01
Oc1ccc(-c2coc(-c3cccc(O)c3)n2)cc1		0.01	0.1	1850	250			0.01
Oc1ccc(-c2cn(-c3cccc(O)c3)nn2)cc1		0.01	9	840	7280			0.01
Oc1ccc(-c2cc(-c3cccc(O)c3)on2)cc1		< 0.01	0.2	1610	270			0.01
Oc1ccc(-n2cc(-c3cccc(O)c3)nn2)cc1		< 0.01	6	1320	8120			< 0.01
